Most compounds without a hit are left out; they make up all but 0.79% or so of the library.
bIAP inhibitor – intestinal alkaline phosphatase (bovine) inhibition; purified bovine IAP, CDP-star luminescence, 30 min; inhibition, % at 20 µM; 190,000 tested, under 10 active;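 active = over 50% inhibition of intestinal alkaline phosphatase at 20 µM in the single-dose screen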
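System: purified bovine intestinal alkaline phosphatase (IAP) enzyme; Input: IAP diluted 1/65,000,000 in the well; Measured by: CDP-star luminescence signal; Compound dosing: 20 µM single dose; Incubation: 30 min reaction at room temperature.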
hIAP block – blocks human intestinal alkaline phosphatase; P09923; purified IAP, CDP-Star luminescence, 30 min; inhibition, % at 10 µM; hit rate 0.12% among 330,000;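 active = inhibition reaching a set limit with compound at 10 µM in the primary screen, cut at about 35% in these data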
Target sequence (P09923 whole entry, looked up): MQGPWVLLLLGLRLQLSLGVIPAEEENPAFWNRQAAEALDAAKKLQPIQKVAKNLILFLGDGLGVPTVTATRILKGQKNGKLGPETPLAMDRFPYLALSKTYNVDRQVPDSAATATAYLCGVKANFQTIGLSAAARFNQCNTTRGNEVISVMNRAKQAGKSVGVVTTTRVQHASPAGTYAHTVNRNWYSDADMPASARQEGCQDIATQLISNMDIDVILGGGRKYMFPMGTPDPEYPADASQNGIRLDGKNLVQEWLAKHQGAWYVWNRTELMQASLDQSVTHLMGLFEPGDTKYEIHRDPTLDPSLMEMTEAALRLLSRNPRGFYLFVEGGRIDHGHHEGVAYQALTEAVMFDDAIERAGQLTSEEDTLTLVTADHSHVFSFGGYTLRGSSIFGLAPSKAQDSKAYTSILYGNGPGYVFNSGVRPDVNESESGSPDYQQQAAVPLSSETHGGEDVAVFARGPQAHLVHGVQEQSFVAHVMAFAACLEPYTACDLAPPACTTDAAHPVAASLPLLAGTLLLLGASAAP
hIAP act – increases human intestinal alkaline phosphatase activity | P09923 | activation factor at 10 µM | hit rate 0.16% among 330,000 | purified human IAP, CDP-Star luminescence, 30 min; stronger effect = higher value; 1 = vehicle-only enzyme, 0 = enzyme-free background;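 active = activation factor of the enzyme at least 2-fold when tested at 20 µM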
mIAP inh – blocks mouse intestinal alkaline phosphatase; purified mouse IAP, CDP-Star luminescence, 30 min; inhibition, % at 10 µM; hit rate 0.2% among 330,000; AID 2806;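 active = inhibition of at least 40% at 10 µM in the primary screen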
bIAP act – increases bovine intestinal alkaline phosphatase activity; activation factor at 20 µM; purified bovine IAP, CDP-star luminescence, 30 min; stronger effect = higher value; fold of DMSO-control signal, blank-subtracted; hit rate 0.17% among 200,000; AID 1016;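 active = activation factor of 2 or more at 20 µM, a signal rise over negative controls twice the positive control's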
mIAP act – mouse IAP activation. hit rate 0.24% among 330,000. activation factor at 10 µM. muIAP, CDP-Star luminescence, 30 min; stronger effect = higher value; 1 = vehicle-only enzyme signal, 0 = enzyme-free wells;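 active = activation factor of at least 2 at 20 µM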
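System: mouse IAP enzyme. Reagent: CDP-Star chemiluminescent phosphatase substrate. Benchmarks: DMSO wells, no-enzyme wells. Times: 30 min enzyme-substrate-compound incubation at room temperature. Detection: luminescence from enzymatic CDP-Star hydrolysis. Doses: test compounds delivered from DMSO solution.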
mIAP inh conf – mouse IAP inhibition confirmation; shares compounds with mIAP inh; hit rate 4.7% among 11,000; purified mouse IAP, CDP-Star luminescence, 30 min; AID 434971; inhibition, % at 10 µM;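 active = inhibition of at least 40% at 10 µM in either of the two replicates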
Numbers stand for hits; i = inactive; nt = no result shown.

SMILES | bIAP inhibitor | hIAP block | hIAP act | mIAP inh | bIAP act | mIAP act | mIAP inh conf
N#CC1=C2SCN(c3ccccc3)CN2C(=O)CC1c1cccs1 (stereo unspecified) | i | i | i | i | i | i | nt
O=C(Nc1cccc(-n2cccn2)c1)C1CCCN(Cc2ccccc2F)C1 (stereo unspecified) | nt | i | i | i | nt | i | nt
CC(=O)NN1C(=O)/C(=C/c2ccc(Br)o2)SC1=S | i | i | i | 67.2 | i | i | 74.9
COc1ccc(CCN2C(=O)/C(=C\c3ccco3)SC2=S)cc1OC | i | i | i | 41.6 | i | i | 45.4
CC(=O)NN1C(=O)/C(=C\c2ccc(Br)o2)SC1=S | i | i | i | 60.2 | i | i | 73.9
C#CCOCCOCCOCCNc1nc(N2CCN(C(=O)CCCCCCCCCCNC(=O)[C@H]([C@@H](C)CC)n3cc(CCCCCN)nn3)CC2)nc(N2CCN(C(=O)CCCCCCCCCCNC(=O)[C@H](CCCCN)n3cc(CCCC(=O)O)nn3)CC2)n1 | nt | i | i | i | nt | 2.42 | i
CSC1=C(C#N)C(c2ccccc2)C(C(C)=O)=C(C)N1 (stereo unspecified) | i | i | i | i | i | i | nt
CC(=C\c1ccco1)/C=C1/SC(=S)N(CC(=O)O)C1=O | nt | i | i | 51 | nt | i | 50
O=C(CNC(=S)N(CCCN1CCOCC1)Cc1cccs1)NCCN1CCOCC1 | i | i | i | i | i | i | nt
O=S(=O)(O)c1cc(O)ccc1O | nt | i | i | i | nt | i | nt
Cc1ccc(NC(=S)NC(=O)/C=C/c2ccco2)c(O)c1 | i | i | i | 46.6 | i | i | 54.0
CCn1c(SCC(=O)c2ccc(O)c(O)c2)nnc1-c1ccccc1OC | i | i | i | 44 | i | i | 63
CCOC(=O)c1ccc(NC(=S)NCCc2ccccc2)cc1 | i | i | i | i | i | i | nt
O=C(/C=C\c1ccco1)NC(=S)Nc1ccccc1O | nt | i | i | 58.6 | nt | i | 71.8
O=C(CSc1nc2ccccc2c(=O)n1Cc1ccco1)NCc1ccco1 | i | i | i | i | i | i | nt
N#Cc1cnc(Nc2ccc(F)cc2)nc1N | nt | i | i | i | nt | i | nt
O=C(NCC1CCCO1)C1CCN(C2CCN(C3CCCCCC3)CC2)CC1 (stereo unspecified) | i | i | i | i | i | i | nt
C[N+](C)(C)C(Cc1ccccc1)C(=O)[O-] (stereo unspecified) | nt | i | i | 47 | nt | i | 51
Cc1ccc(Nc2nc(-c3ccc(F)cc3)cs2)nc1 | nt | i | i | i | nt | i | nt
COc1cc(/C=N/N2C(=O)CSC2=S)ccc1O | i | i | i | 52 | i | i | 65
CCOc1ccccc1CNC(=O)CCNS(=O)(=O)c1ccc2[nH]c(=O)oc2c1 | nt | i | i | 61.4 | nt | i | 76.6
Cc1ccccc1C(=O)N1CCC(C(=O)OCc2ccccn2)CC1 | nt | i | i | i | nt | i | nt
N#Cc1ccc(NC(=O)C2=COCCO2)cc1 | nt | i | i | i | nt | i | nt
Cc1cc(C)cc(NC2=NC3(CCCCC3)N=C(N)N2)c1 | i | i | i | i | 3.7 | 3 | i
O=C(/C=C/c1ccco1)NC(=S)Nc1cccc(C(=O)O)c1 | nt | i | i | 47.8 | nt | i | 63.0
SMILES | bIAP inhibitor | hIAP block | hIAP act | mIAP inh | bIAP act | mIAP act | mIAP inh conf
CC1CCC(NC(=O)CSc2nnnn2C)CC1 (stereo unspecified) | nt | i | i | i | nt | i | nt
C[C@H](CO)N1C[C@H](C)[C@@H](CN(C)S(=O)(=O)c2ccc(F)cc2)Oc2ccc(NC(=O)NC3CCCCC3)cc2C1=O | nt | i | i | i | nt | 4.2 | i
C[C@@H](C(=O)Nc1ccc2ccccc2c1)[C@H]1C[C@]1(C)[C@H](NC(=O)OCc1ccccc1)c1ccccc1 | i | i | i | i | i | i | nt
O=C1CSC(=S)N1/N=C/c1ccc(Cl)c([N+](=O)[O-])c1 | nt | i | i | 50 | nt | i | 48
CN1C(=O)CSc2ccc(NC(=O)NCCC3=CCCCC3)cc21 | i | i | i | i | i | 3.8 | i
O=c1oc2ccccc2c(Nc2cccc(O)c2)c1[N+](=O)[O-] | i | i | i | 48 | i | i | 50
O=C1/C(=C/C=C/c2ccco2)SC(=S)N1c1ccc(O)cc1 | nt | i | i | 80 | nt | i | 77
Oc1cc(O)c2c(c1)O[C@H](c1ccc(O)c(O)c1)[C@H](O)C2 | nt | i | i | 81.7 | nt | i | 61.9
COc1ccc(-n2c(C)cc(/C=C3\SC(=S)NC3=O)c2C)cc1 | i | i | i | i | i | i | nt
COc1cc(NC(=O)COc2ccc(-n3ccnc3)cc2)cc(OC)c1 | i | i | i | i | i | i | nt
CN(C)c1ccc(N=Nc2ccccc2C(=O)OCC(=O)NCC2CCCCC2)cc1 | i | i | i | i | i | i | nt
CC(NC(=O)NC1CCCCC1)C(c1cccs1)N1CCOCC1 (stereo unspecified) | i | i | i | i | i | i | nt
Cc1ccc2c(c1)[C@H]1[C@H](CO2)[C@H](c2ccccc2)[C@]2(C)C(=O)Nc3cc(F)ccc3C(=O)N12 | nt | i | i | i | nt | i | nt
COc1cc(OC)c(-c2c3cc(O)c(=O)cc-3oc3cc(O)c(O)cc23)cc1OC | i | i | i | 44.3 | i | i | 59.4
O=C(NCc1cccs1)Nc1cccc(Cl)c1 | nt | i | i | i | nt | i | nt
Cc1cccnc1Nc1nc(-c2ccc(O)c(O)c2)cs1 | i | i | i | 54.0 | i | i | 67.8
CC(=O)NN1C(=O)/C(=C\c2ccc(O)cc2)SC1=S | nt | i | i | i | i | i | nt
CCSc1nc2c(c(=O)[nH]c(=O)n2C)n1C/C=C(/C)Cl | i | i | i | i | i | i | nt
CC(=O)Nc1ccc(Nc2ncnc3c2cnn3-c2ccccc2)cc1 | i | i | i | i | i | i | nt
O=C(O)CC(CCc1ccccc1)OC1OC(CO)C(O)C(O)C1O (stereo unspecified) | nt | i | i | 76.2 | nt | i | 79.7
O=C(Nc1ccc(Cl)c(Cl)c1)Nc1cc(S(=O)(=O)N2CCOCC2)ccc1N1CCCC1 | i | i | i | i | i | 3.12 | i
O=C(Nc1ccccc1)Nc1ccccc1Br | i | i | i | i | i | i | nt
COc1ccc(/C=N/Nc2nc(-c3cccnc3)nc3ccccc23)c(OC)c1 | nt | i | i | i | nt | i | nt
Cc1cccc(C)c1NC1=NC2(CCCCC2)N=C(N)N1 | i | i | i | i | i | i | nt
NS(=O)(=O)c1ccc(CNC(=O)/C=C/c2ccco2)cc1 | nt | i | i | 45.9 | nt | i | 49.6
CCc1cc(Cn2nc(-c3ccccc3)cc2C(=O)NCc2cccc(Br)c2)on1 | nt | i | i | i | nt | 6.55 | i
CCc1nn(CC(=O)NC2CCN(Cc3ccccc3)CC2)c(=O)c2cc3cc(F)ccc3n12 | nt | i | i | i | nt | i | nt
O=C1/C(=C\c2ccco2)SC(=S)N1c1ccccc1 | i | i | i | 64.1 | i | i | 56.6
